# Screening results deposited in PubChem BioAssay by Broad Institute.
# SIRT5 inh = sirtuin-5 (human) deacylase inhibition. Purified SirT5, succinyl-peptide AMC, trypsin-coupled fluorescence. inhibition, % at 15 µM. 330,000 tested, 1.1% active. AID 652115; in the data active means inhibition above about 15%
# FN deposit inh = fibronectin deposition inhibition; 350,000 tested, 0.086% active; inhibition, % at 12.6 µM; AH1F fibroblasts, Alexa488-fibronectin deposition fluorescence, overnight; AID 743247;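 active means mean inhibition across replicates of 30% or more, regardless of how many single replicates reach that level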;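 further: positive control wells lacked labelled fibronectin entirely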
#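 Material: AH1F fibroblast monolayer depositing Alexa488-labelled fibronectin into matrix / Amount: 10000 AH1F cells per well / Signal: fluorescence 485/525 nm / Medium: DMEM, 2% serum / Compound: single dose, pinned / Incubation: 1 h cell adhesion before compound, then overnight fibronectin incubation / Reagent: Alexa488-FN, 24 nM final / Read-out: inhibition of fibronectin deposition signal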
# FGF22 binding = shifts melting point of recombinant human FGF22 | 340,000 tested, 1.5% active | activity (Tm shift, normalised), % at 9.99 µM | recombinant FGF22 thermal shift, SYPRO orange fluorescence; percent of sucrose octasulfate shift, DMSO zero | Q9HCT0;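 active means mean Tm shift, scaled 0 neutral to 100 positive control, at about 1.3% or above, every replicate too, limit read from the data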
# Target sequence (Q9HCT0 whole entry, looked up): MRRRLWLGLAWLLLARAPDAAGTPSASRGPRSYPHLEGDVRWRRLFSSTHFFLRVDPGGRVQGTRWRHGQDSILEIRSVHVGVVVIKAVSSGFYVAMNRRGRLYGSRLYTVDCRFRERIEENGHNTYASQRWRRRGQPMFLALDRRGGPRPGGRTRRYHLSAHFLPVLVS
# PGC1a acetyl inh = modulators of PGC1a acetylation; 350,000 tested, 0.17% active; AID 651687; inhibition, % at 15.6 µM; U2OS PGC1a acetylation, AlphaScreen anti-acetyl-lysine; with virally co-expressed GCN5 acetyltransferase;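 active means every replicate shows inhibition of at least 40%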;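 further: 0% = neutral control wells and 100% = positive control wells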
# ERAP1 HTS inh = inhibitors of human ERAP1 aminopeptidase | recombinant ERAP1, Leu-AMC fluorescence, 60 min | inhibition, % at 10.7 µM | 340,000 tested, 0.15% active | AID 652197;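 active means mean replicate inhibition of at least 30%, or all replicates individually reaching that 30% level; inactive means mean below 30% and not every replicate reaching it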;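 further: 0% = neutral control wells and 100% = L-leucinethiol positive control wells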
# * hit, by the source's call; nt = no result given. Only some compounds are listed: those with a hit (about 2.2% of all), similar ones and a draw of the others.
SMILES,SIRT5 inh,FN deposit inh,FGF22 binding,PGC1a acetyl inh,ERAP1 HTS inh
N#CC(c1ccccc1)N(CCCCl)C(=O)c1ccccc1 (stereo not given),-3,0,43*,nt,2
COCC#Cc1ccc2c(c1)O[C@@H](CN(C)Cc1ccccc1)[C@H](C)CN([C@@H](C)CO)S2(=O)=O,0,nt,0,5,4
CN1CCN(C(=O)C[C@H]2CC[C@H]3[C@@H](COc4ccc(NC(=O)c5cccs5)cc4C(=O)N3C)O2)CC1,3,8,0,6,-1
CN(Cc1ccccc1)C(=O)COc1ccc(N(C)S(=O)(=O)c2ccc(F)cc2)cc1,18*,2,0,2,nt
CC(C)NC(=O)Nc1cccc2c1O[C@H](CN(C)Cc1ccc(C(=O)Nc3ccccc3N)cc1)[C@H](C)CN([C@@H](C)CO)C2=O,-10,nt,0,-1,2
O=[N+]([O-])c1ccc(N2CCCC2)nc1N1CCCC1,1,-6,0,-2,4
Cc1cc(C)n(CC(=O)NNC(=O)COc2ccc(F)cc2Br)n1,-1,-6,0,1,1
Cc1ccc(S(=O)(=O)N(C)C[C@H]2Oc3ncc(Br)cc3C(=O)N([C@@H](C)CO)C[C@@H]2C)cc1,6,nt,0,1,-3
O=C(CNS(=O)(=O)c1ccccc1)N/N=C/c1ccc(O)cc1,0,-8,43*,nt,1
C[C@@H]1CN([C@H](C)CO)C(=O)c2cc(C#Cc3cccnc3)cnc2O[C@H]1CN(C)C(=O)CN(C)C,1,nt,0,37,nt
CSc1ncc(C(=O)O)c(C)n1,-3,-6,0,-3,-8
O=C(Nc1ccc(F)cc1)N1C[C@H]2[C@@H](c3ccccc31)[C@@H](CO)N2C(=O)c1ccccc1F,3,nt,0,-6,1
C[C@H](CO)N1C[C@H](C)[C@@H](CN(C)C(=O)Nc2ccc(C(F)(F)F)cc2)Oc2ccc(NC(=O)Nc3ccc4c(c3)OCO4)cc2C1=O,9,10,1,2,-4
CCOC(=O)C1Cn2c(nc3c(c2=O)C2(CCCC2)Cc2ccccc2-3)S1 (stereo not given),nt,nt,nt,-17,nt
Cc1ccc(S(=O)(=O)N(C)C[C@H]2OCCCC[C@@H](C)Oc3ccc(NS(=O)(=O)c4ccc(Cl)cc4)cc3C(=O)N([C@H](C)CO)C[C@H]2C)cc1,29*,4,0,-9,-1
C[C@H](CO)N1C[C@H](C)[C@H](CN(C)Cc2ccccc2)Oc2cc(/C=C/c3ccccc3)ccc2S1(=O)=O,21*,nt,0,-17,0
COc1ccc(OC)c(S(=O)(=O)NCCc2ccccc2)c1,15*,nt,0,nt,9
Cc1ccc(-c2ccc3c(c2)O[C@H](CN(C)Cc2cccnc2)[C@H](C)CN([C@H](C)CO)S3(=O)=O)cc1,18*,-6,0,2,1
COc1ccc(S(=O)(=O)N(C)C[C@H]2Oc3cc(C#CC4CC4)ccc3S(=O)(=O)N([C@@H](C)CO)C[C@H]2C)cc1,22*,4,0,-24,7
COCC(=O)N1C[C@@H](C)[C@@H](OC)CN(C)C(=O)c2cc(NC(=O)C3CCC3)ccc2OC[C@@H]1C,nt,-8,nt,5,nt
Cc1cccn2c(=O)c3cc(C(=O)NCC4CCCO4)c(=N)n(Cc4cccnc4)c3nc12 (stereo not given),-112,-6,nt,-4,105*
C[C@@H]1CN([C@H](C)CO)C(=O)c2cc(NC(=O)Nc3ccc4c(c3)OCO4)ccc2O[C@@H](C)CCCCO[C@H]1CN(C)S(=O)(=O)c1cccs1,18*,nt,0,-25,0
O=C(CCN1C(=O)/C(=C/c2ccco2)SC1=S)Nc1ccc(C(=O)O)c(O)c1,50*,-5,0,nt,6
COc1ccc(/C=C/C(=O)O)cc1S(=O)(=O)NC1CCS(=O)(=O)C1 (stereo not given),-5,-2,44*,nt,1
COc1ccc(S(=O)(=O)Nc2ccc3c(c2)CC(=O)N([C@@H](C)CO)C[C@@H](C)[C@@H](CN(C)Cc2ccc(C(=O)O)cc2)O3)cc1,-4,8,0,12,-2
SMILES,SIRT5 inh,FN deposit inh,FGF22 binding,PGC1a acetyl inh,ERAP1 HTS inh
CCc1c(C)[nH]c(C(=O)OCc2ccccc2)c1C,-2,15,43*,-14,-3
CCOC(=O)C1CCCN(CC(=O)Nc2cc(C)cc(C)c2)C1 (stereo not given),9,-8,0,-12,27
COc1ccccc1C#Cc1ccc([C@H]2[C@@H](C#N)N(C(=O)C3CC3)[C@@H]2CO)cc1,-10,-10,0,10,1
C[C@@H]1CNC(=O)c2c(C(=O)NCc3ccc(CNC(=O)OC(C)(C)C)cc3)ncn21,-3,7,42,-22,13
CC(=O)c1cccc(NC(=O)CCS(=O)(=O)c2ccc(Br)s2)c1,19*,3,0,7,1
CO[C@H]1CN(C)C(=O)c2cc(NC(C)=O)ccc2OC[C@@H](C)N(C(=O)C2CCCCC2)C[C@H]1C,5,-5,0,-7,-1
CO[C@@H]1CN(C)C(=O)c2cc(NS(C)(=O)=O)ccc2OC[C@H](C)N(C(=O)CC2CC2)C[C@@H]1C,2,4,nt,-7,1
C[C@H]1CN([C@@H](C)CO)C(=O)c2cc(N(C)C)ccc2O[C@@H]1CN(C)Cc1ccc(Cl)c(Cl)c1,nt,-17,0,1,-1
